One assay deals with Escherichia coli. The experiment in a line: Antibacterial activity against ampicillin-resistant Escherichia coli NCIM 2645 assessed as bacterial growth inhibition zone after 24 hrs by disc diffusion method. The assay is classed as functional, organism-based. A digest of the protocol:
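Strains activated in nutrient broth, 24 h at their optimum growth temperature. Nutrient agar plates seeded with 100 μl mid-log culture. Sterile 6 mm filter paper discs each loaded with 10 μl of compound solution (10 mg/ml in DMSO, filter-sterilised) and left to diffuse 20 min. Plates incubated 24 h at growth temperature. Controls: ampicillin disc (positive), 10 μl DMSO disc (negative). Zone ≥7 mm counted as susceptible.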
On the technique in general: Agar diffusion results depend on both activity and mobility in agar.

Another assay relates to Salmonella typhi. Kind of assay: Antibacterial activity against ampicillin-resistant Salmonella typhi NCIM 2501 assessed as bacterial growth inhibition zone at […] after 24 hrs by disc diffusion method. The format is functional, organism-based. The following applies: Salmonella enterica subsp. enterica serovar Typhi.
Assay [1] concerns A549. Kind of assay: Antiproliferative activity against human A549 cells assessed as growth inhibition at 2 to 20 uM after 24 hrs. The format is functional.
The test system of assay [2] is A549. Kind of assay: Induction of apoptosis in human A549 cells after 6 hrs. The format is functional, cell-based.
Assay [3] concerns A549. The experiment in a line: Antiproliferative activity against human A549 cells. The assay is classed as functional, cell-based. The method in brief:
(§1)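 A549 and SK-MEL2 cells (from NCCS Pune) grown in DMEM with 5–10% FBS, penicillin and 4 mM L-glutamine at 37 °C, 5% CO2. Plates were seeded 24 h ahead and washed with serum-free medium. Cells were exposed to 0, 2, 4, 8, 16 and 20 μM for […], then cell proliferation was estimated. Results are % cell growth, averaged from triplicate cultures run twice.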

The subject of assay [4] is SK-MEL-2. The experiment in a line: Induction of apoptosis in human SK-MEL-2 cells after 6 hrs. The format is functional, cell-based.
The subject of assay [5] is SK-MEL-2. Kind of assay: Antiproliferative activity against human SK-MEL-2 cells. The format is functional, cell-based. The method in brief: as §1

Molecules are shown by their SMILES. Activity calls are given as the source filed them. The calls are words filed in the database; no cut-off is given here.

Here are results for four molecules from ChEMBL document CHEMBL1759912, “Ionic liquid promoted synthesis, antibacterial and in vitro antiproliferative activity of novel α-aminophosphonate derivatives” (Bioorg Med Chem Lett, 2011).

Turning to `CCOP(=O)(OCC)C(Nc1ccc(Cl)cc1[N+](=O)[O-])c1ccc(OC)c(OC)c1` (configuration not stated), the outcome with Escherichia coli and with Salmonella typhi was Active.

Consider `CCOP(=O)(OCC)C(Nc1ccc(Cl)cc1[N+](=O)[O-])c1cccc(Cl)c1` (configuration not stated), for which the result in the assay on Escherichia coli and in the assay with Salmonella typhi was Active.

Turning to `CCOP(=O)(OCC)C(Nc1ccc(I)cc1[N+](=O)[O-])c1ccc(Cl)cc1` (configuration not stated), in the assay on Salmonella typhi, the result was Active.

The term IC50 denotes the concentration at which inhibition is half-maximal. Read a high IC50 as weaker potency. `CCOP(=O)(OCC)C(Nc1ccc(Cl)cc1[N+](=O)[O-])c1c[nH]c2ccccc12` (configuration not stated): the “growth inhibition (GI)” value in the assay on A549 [1] was 80%. The outcome in the assay on A549 [2], with SK-MEL-2 [4], with Escherichia coli and in the assay with Salmonella typhi was Active. The IC50 amounted to 11.5 µM in the assay on A549 [3] and 8.43 µM in the assay with SK-MEL-2 [5].
